Measured values from different studies.
Lines come from different studies, so protocols differ.
SLC6A3: Sodium-dependent dopamine transporter (SLC6A3, Homo sapiens, UniProt Q01959)
DRD3: D(3) dopamine receptor (DRD3, Homo sapiens, UniProt P35462)
PDE10A: cAMP and cAMP-inhibited cGMP 3',5'-cyclic phosphodiesterase 10A (PDE10A, Homo sapiens, UniProt Q9Y233)

With `CCOC(=O)[C@@]12C[C@@H]1[C@@H](n1ccc3c(NCCCCc4ccccc4)nc(C#Cc4ccccc4)nc31)[C@H](O)[C@@H]2O` the inhibition was 66% (SLC6A3; ligand displacement, radioligand; 10 µM).
With `Cc1[nH]c(C)c(S(=O)(=O)Nc2ccc(C(C)C)cc2)c1C(=O)N1CCCC1` the Emax was 96% (DRD3; β-arrestin recruitment, agonist; 90 min).
With `COc1cc2ncnc(Cc3cccc(-c4ccc(CO)cc4)c3)c2cc1OC` the inhibition was 66% (PDE10A; enzyme activity, inhibitor, FP; 0.1 µM).
`Cc1[nH]c(C)c(S(=O)(=O)Nc2ccc(C(F)(F)F)c(Cl)c2)c1C(=O)N1CCCC1` gave an Emax of 92% (DRD3; β-arrestin recruitment, agonist; 90 min).
`CCOC(=O)[C@@]12C[C@@H]1[C@@H](n1cnc3c(NCCO)nc(I)nc31)[C@H](O)[C@@H]2O` gave an inhibition of 20% (SLC6A3; ligand displacement, radioligand; 10 µM).
For `COc1ccc2nccc(Cc3ccc(OC)c(OC)c3)c2c1`, the inhibition was 3% (PDE10A; enzyme activity, inhibitor, FP; 0.1 µM).
For `CCCCC(=O)Nc1ccc(-c2ccc3ncn(CCC)c(=O)c3c2)cn1`, the remaining binding was 86% (Dual specificity protein kinase CLK4 (CLK4, Homo sapiens, UniProt Q9HAZ1); binding, competition with immobilised ligand; 0.5 µM).
`N#C[C@@]12C[C@@H]1[C@@H](n1cnc3c(Nc4ccccc4)nc(C#Cc4ccc(Cl)s4)nc31)[C@H](O)[C@@H]2O` gave an inhibition of 74% (SLC6A3; ligand displacement, radioligand; 10 µM).
`COc1ccc2nccc(Cc3cccc(-c4ccc(CO)cc4)c3)c2c1` has an inhibition of 0% (PDE10A; enzyme activity, inhibitor, FP; 0.1 µM).
`Cc1[nH]c(C)c(S(=O)(=O)Nc2ccc(C(F)(F)F)c(Cl)c2)c1C(=O)N1CCC(O)C1` (stereo not drawn) gave an Emax of 89% (DRD3; β-arrestin recruitment, agonist; 90 min).
`N#C[C@@]12C[C@@H]1[C@@H](n1cnc3c(Nc4ccc(Cl)c(Cl)c4)nc(I)nc31)[C@H](O)[C@@H]2O` gave an inhibition of -9% (SLC6A3; ligand displacement, radioligand; 10 µM).
With `C1=C/COCc2cc(ccc2OCCN2CCCC2)Nc2nccc(n2)-c2cccc(c2)COC/1` the remaining binding was 100% (Serine/threonine-protein kinase D1 (PRKD1, Homo sapiens, UniProt Q15139); binding; 0.1 µM).
`COc1cc2ncnc(Cc3cccc(-c4ccc(C)cc4)c3)c2cc1OC` gave an inhibition of 78% (PDE10A; enzyme activity, inhibitor, FP; 0.1 µM).
The Emax of `Cc1[nH]cc(S(=O)(=O)Nc2ccc(C(F)(F)F)c(Cl)c2)c1C(=O)N(C)C` is reported as 83% (DRD3; β-arrestin recruitment, agonist; 90 min).
`CCOC(=O)[C@@]12C[C@@H]1[C@@H](n1cnc3c(NCCCCCc4ccccc4)nc(C#Cc4ccc(Cl)s4)nc31)[C@H](O)[C@@H]2O` has an inhibition of < 5% (SLC6A3; transporter uptake, inhibitor, radiometric; HEK293; 10 µM).
For `Cc1[nH]cc(S(=O)(=O)Nc2ccc(C(F)(F)F)c(Cl)c2)c1C(=O)N1CCC(F)(F)C1`, the Emax was 91% (DRD3; β-arrestin recruitment, agonist; 90 min).
For `COc1ccc2c(Cc3ccc(OC)c(OC)c3)ccnc2c1`, the inhibition was 33% (PDE10A; enzyme activity, inhibitor, FP; 0.1 µM).
`N#CC[C@@]12C[C@@H]1[C@@H](n1cnc3c(NCCCCCc4ccccc4)nc(I)nc31)[C@H](O)[C@@H]2O` has an inhibition of 23% (SLC6A3; ligand displacement, radioligand; 10 µM).
`Cc1[nH]c(C)c(S(=O)(=O)Nc2ccc(Cl)c(Cl)c2Cl)c1C(=O)N1CCC(F)(F)C1` has an Emax of 92% (DRD3; β-arrestin recruitment, agonist; 90 min).
`c1ccc2c(Cc3ccc4cn(C5COC5)nc4c3)nccc2c1` gave an inhibition of 0% (PDE10A; enzyme activity, inhibitor, FP; 0.1 µM).
`Cc1[nH]c(C)c(S(=O)(=O)Nc2ccc(C(F)(F)F)c(Br)c2)c1C(=O)N1CCCC1` has an Emax of 91% (DRD3; β-arrestin recruitment, agonist; 90 min).
For `COc1ccc2oc(-c3ccc4nc(N)oc4c3)c/c(=N\c3ccccc3NC(=O)CCN)c2c1`, the remaining binding was 100% (Activated CDC42 kinase 1 (TNK2, Homo sapiens, UniProt Q07912); binding; 1 µM).
The inhibition of `CCOC(=O)[C@@]12C[C@@H]1[C@@H](n1ccc3c(NCCCCCc4ccccc4)nc(C#Cc4ccccc4)nc31)[C@H](O)[C@@H]2O` is reported as 63% (SLC6A3; ligand displacement, radioligand; 10 µM).
With `c1ccc(-c2cccc(Cc3ccnc4ccccc34)c2)cc1` the inhibition was 0% (PDE10A; enzyme activity, inhibitor, FP; 0.1 µM).
For `CNC(=O)[C@@]12C[C@@H]1[C@@H](n1cnc3c(Nc4ccccc4)nc(C#Cc4ccc(Cl)s4)nc31)[C@H](O)[C@@H]2O`, the inhibition was 84% (SLC6A3; ligand displacement, radioligand; 10 µM).
`COc1ccc2ccnc(Cc3cccc(-c4ccccc4)c3)c2c1` gave an inhibition of 5% (PDE10A; enzyme activity, inhibitor, FP; 0.1 µM).
`Cc1[nH]c(C)c(S(=O)(=O)Nc2ccc(C(F)(F)F)c(Cl)c2)c1C(=O)N1CC(F)(F)C(F)(F)C1` has an Emax of 100% (DRD3; β-arrestin recruitment, agonist; 90 min).
